Screens: PubChem BioAssay, The Scripps Research Institute Molecular Screening Center
Only some compounds are listed: those with a hit (about 3.9% of all), similar ones and a draw of the others.
OX1R antag-1: antagonists of human orexin 1 receptor (OX1R); O43613; OX1R-expressing cells, FRET antagonist read-out; inhibition, % at 6.6 µM; actives 1.8% (n = 330,000); in the data active = inhibition mostly above about 38%, no sharp cut-off; inactive = mostly below about 40%;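 note: 0% = agonist challenge alone and 100% = reference antagonist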
Target sequence (O43613 whole entry, looked up): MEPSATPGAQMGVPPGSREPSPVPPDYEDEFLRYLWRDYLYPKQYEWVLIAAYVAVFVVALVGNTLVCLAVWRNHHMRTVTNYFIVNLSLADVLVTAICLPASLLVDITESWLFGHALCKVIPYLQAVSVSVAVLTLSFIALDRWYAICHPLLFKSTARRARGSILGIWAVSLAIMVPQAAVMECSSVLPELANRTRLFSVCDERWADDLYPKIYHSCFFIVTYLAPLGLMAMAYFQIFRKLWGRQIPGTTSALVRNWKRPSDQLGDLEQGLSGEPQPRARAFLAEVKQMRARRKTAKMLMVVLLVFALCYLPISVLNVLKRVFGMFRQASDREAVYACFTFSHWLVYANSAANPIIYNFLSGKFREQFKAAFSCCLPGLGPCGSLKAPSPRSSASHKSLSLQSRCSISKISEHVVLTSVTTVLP
TAAR1 antagonist: antagonists of human TAAR1. AID 624466. actives 1.5% (n = 360,000). inhibition, % at 3 µM. CHO RD-HGA16 TAAR1, Fluo-8 calcium fluorescence, antagonist. Q96RJ0;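 active = inhibition above a per-plate cutoff, the mean inhibition of test compounds on that plate plus 3 SD, cut at about 49% in these data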;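 note: 0% = DMSO plus EC80 beta-PEA response and 100% = DMSO alone without agonist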
Target sequence (Q96RJ0 whole entry, looked up): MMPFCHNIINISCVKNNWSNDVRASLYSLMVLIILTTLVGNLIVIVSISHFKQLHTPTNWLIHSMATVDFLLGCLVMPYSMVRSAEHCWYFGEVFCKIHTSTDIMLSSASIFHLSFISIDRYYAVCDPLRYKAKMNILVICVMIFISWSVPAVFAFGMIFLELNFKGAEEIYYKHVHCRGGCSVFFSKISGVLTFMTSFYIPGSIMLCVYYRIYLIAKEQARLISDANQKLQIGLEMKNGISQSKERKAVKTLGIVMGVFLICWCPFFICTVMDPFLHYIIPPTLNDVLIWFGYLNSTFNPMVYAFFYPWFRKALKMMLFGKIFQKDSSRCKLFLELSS
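Test system – hTAAR1-expressing CHO RD-HGA16 cells, Gα16-coupled · Also added – β-PEA at EC80 concentration, post-compound challenge · Compound – 3 µM, single point · Incubation – dye loading 75 min at 37 °C, then 30 min room temperature · Measured by – Fluo-8 intracellular calcium dye fluorescence, real-time kinetic reads · Benchmarks – vehicle and agonist controls · Replicates – singlicate, one well per test compound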
TAAR1 agonist: agonists of human TAAR1; CHO RD-HGA16 TAAR1, Fluo-8 calcium fluorescence; vehicle wells 0%, saturating PEA agonist 100%; AID 624467; Q96RJ0; actives 0.99% (n = 360,000); activation, % at 3 µM;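 active = activation above the mean activation of all test compounds in the run plus 3 SD, cut at about 38% in these data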
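System: CHO-derived RD-HGA16 cells with stable Gα16 and human TAAR1 / Times: 17-24 h plating, Fluo-8 75 min 37 °C, 30 min RT / Technique: calcium-sensitive Fluo-8 signal, excitation 470-495, emission 515-575 nm / Measure: % activation relative to PEA EC100 response / Benchmarks: DMSO and PEA EC100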
CHO parental Ca: signal in parental CHO cells, OX1R antagonist counter-screen; AID 463079; actives 0.63% (n = 330,000); inhibition, % at 5.6 µM; parental CHO-K1, ATP-induced calcium, Fluo-8 fluorescence;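 active = inhibition above that plate's mean sample inhibition plus 3 SD, cut at about 26% in these data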;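 note: 0% = ATP-challenged DMSO wells and 100% = DMSO wells without ATP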
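Material – parental CHO cells · Reagent – ATP stimulus · Compound – single nominal dose of 5.6 µM per compound · Detection – Fluo-8 fluorescence · Read-out basis – percent inhibition of calcium signal · Controls – ATP-challenged DMSO wells low, unchallenged DMSO wells high · Repeats – no replicates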
OX1R antag-2: antagonists of human orexin 1 receptor; O43613; CHO/OX1R cells, Fluo-8 calcium fluorescence, orexin A; inhibition, % at 5 µM; actives 0.43% (n = 330,000);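 active = inhibition above its plate's threshold, mean inhibition of all tested compounds on the plate plus 3 SD, cut at about 37% in these data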;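 note: 0% = orexin A challenge wells and 100% = SB-334867-A antagonist wells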
OX1R Ca confirm: confirmation of human orexin 1 receptor antagonists; shares compounds with OX1R antag-2; CHO/OX1R cells, orexin A calcium Fluo-8 fluorescence; inhibition, % at 5 µM; actives 38% (n = 1,100); AID 492963; in the data active = inhibition above about 29%;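 note: 0% = agonist challenge alone and 100% = reference antagonist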
CHO Ca counter: counter-screen for OX1R antagonists: effect in parental CHO cells | shares compounds with OX1R antag-2 | parental CHO-K1, ATP-induced calcium, Fluo-8 fluorescence | inhibition, % at 5.6 µM | actives 9.3% (n = 1,100);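 active = inhibition above a per-plate limit, the mean inhibition of that plate's test compounds plus 3 SD, cut at about 25% in these data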;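 note: 0% = ATP challenge with DMSO and 100% = DMSO without ATP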
An asterisk follows results filed as active; x = no result given.

SMILES | OX1R antag-1 | TAAR1 antagonist | TAAR1 agonist | CHO parental Ca | OX1R antag-2 | OX1R Ca confirm | CHO Ca counter
N#CC(c1ccc(Cl)cc1)c1ccc(Cl)nn1 (stereo not given) | 51 | -3 | 4 | -13 | -19 | x | x
Cc1ccccc1NS(=O)(=O)c1cc(C(=O)NCCSC2CCCCC2)ccc1C | 21 | 35 | 5 | -6 | 60* | 4 | -12
CC1=Nc2ccccc2/C1=C\c1nc(-c2ccc(C(F)(F)F)cc2)oc1O | 9 | 40 | 18 | 21 | 40* | 51* | 54*
COc1cccc(-c2csc(N3CCN(C(=O)Nc4ccc(Cl)cc4)CC3)n2)c1 | 30 | 58* | 10 | 7 | 32 | 16 | 7
Cc1cccc(N2CCN(C(=O)C3CCN(c4ncnc5c4nc4n5CCCCC4)CC3)CC2C)c1 (stereo not given) | 13 | 49* | 13 | 3 | 37 | 1 | -7
CN(Cc1ccccc1)C(=O)COC(=O)c1cc(NS(=O)(=O)c2cccs2)ccc1O | 58 | 28 | 13 | 18 | 44* | 31* | 26*
Cc1ccc(C)c(NS(=O)(=O)c2cc(C(=O)Nc3cccc(N(C)S(C)(=O)=O)c3)ccc2C)c1 | 34 | 23 | 15 | 16 | 65* | 36* | -8
O=C(CCC(=O)c1ccc(F)cc1)OCc1nnc(-c2ccc([N+](=O)[O-])cc2)o1 | 41* | -3 | 0 | -9 | -2 | x | x
CCc1ccc(NS(=O)(=O)c2ccc3[nH]cc(C(=O)N4CCc5ccccc54)c(=O)c3c2)cc1 | 68 | -3 | 2 | -15 | 31 | 32* | -11
CCN(CC)c1ccc(/C=N\NC(N)=O)cc1 | 17 | 2 | 1 | 9 | 32 | 1 | 2
Cc1ccc(N=Cc2sc(O)c3ccccc23)cc1 | 31 | 25 | 25 | 8 | 35 | 24 | 19
O=S(=O)(NC1CCSc2ccccc21)c1ccc(Cl)nc1 (stereo not given) | 18 | 11 | -2 | -7 | 52* | 7 | -13
CN(CC(=O)Nc1ccc(Cl)c(C(F)(F)F)c1)C(=O)C1CC(=O)N(CCc2ccccc2)C1 (stereo not given) | x | 50* | 15 | x | x | x | x
Cc1ccc(-c2cc3cccc[n+]3cc2-c2ccc(C)cc2)cc1 | 33 | -1 | -1 | -3 | 5 | x | x
COc1ccc(-c2nc(/C=C3\C(C)=Nc4ccccc43)c(O)o2)cc1 | 49 | 34 | 4 | 23 | 30 | 23 | 5
On1c(-c2ccccc2)nc2ccccc21 | 35 | -22 | 1 | -3 | -9 | x | x
COc1cc(/C=C(\C#N)c2nc3ccccc3o2)ccc1O | 17 | 51* | 58* | 23 | 34 | 56* | 56*
CC1(c2ccc([N+](=O)[O-])cc2)NC(=O)N(CC(=O)Nc2ccc(N3CCCCC3)cc2)C1=O (stereo not given) | 6 | 40 | 43* | 18 | 21 | 48* | 20
CC[C@H](C)[C@H]1CNC(=S)N1CC1CCN(CCC(C)C)CC1 | x | 5 | 0 | x | x | x | x
O=C(Oc1ccc(Cl)cc1N1C(=O)CCC1=O)c1ccco1 | 4 | 5 | 9 | -2 | 1 | x | x
Nc1[nH]c(C(=O)c2ccccc2)c(-c2ccccc2)c1C(=O)NCCc1c[nH]c2ccccc12 | x | 17 | 8 | x | x | x | x
COc1ccc2nc(NN=Cc3cccc(C)n3)cc(C)c2c1 | x | -11 | 2 | x | x | x | x
Cc1ccc(-c2nc(NCc3cccnc3)c3ccccc3n2)cc1 | 12 | -4 | -2 | -6 | -20 | x | x
CC(C)=CCOc1c2ccoc2c(OCC=C(C)C)c2oc(=O)ccc12 | 13 | 23 | -2 | -4 | 54* | 5 | 53*
NC(=O)c1ccsc1NC(=O)COC(=O)/C=C/c1ccc([N+](=O)[O-])cc1 | 9 | 36 | 8 | -5 | -4 | x | x
SMILES | OX1R antag-1 | TAAR1 antagonist | TAAR1 agonist | CHO parental Ca | OX1R antag-2 | OX1R Ca confirm | CHO Ca counter
Cc1ccc(C)c(OCCC(=O)NNC(=O)c2ccccc2)c1 | 14 | 4 | 1 | 8 | 18 | -4 | -3
N#CCCn1cc(/C=N/NC(N)=S)c(-c2ccc(-c3ccccc3)cc2)n1 | 2 | 20 | 6 | -3 | 26 | 10 | 4
O=C(C1CC1)N1CCc2cc(S(=O)(=O)NCCCN3CCCCC3)ccc21 | 13 | -12 | 0 | -19 | -17 | x | x
Cc1cccc(NC(=O)c2ncn3c2C(=O)N[C@@H](C)C3)c1 | x | -15 | 0 | x | x | x | x
CCCCCc1ccc(OCCCC[n+]2ccc(C)cc2)c(CCCCC)c1 | 14 | -11 | 35 | 21 | 40* | 16 | 11
COc1ccc(/C=c2\sc3nc(-c4ccccc4OC)nn3c2=O)c(OC)c1 | 16 | 5 | 13 | -2 | 43* | 90* | 18
CCN1C(=O)/C(=C/C=C2/Sc3ccccc3N2CCO)SC1=S | 43 | 2 | 7 | 3 | 22 | 20 | 25*
CC(C)c1cccc(C(C)C)c1NC(=O)c1ccc(-c2cc(Cl)ccc2Cl)o1 | x | -12 | 2 | x | x | x | x
CNS(=O)(=O)c1ccc2c3c(cccc13)C(=O)N2 | x | 0 | 0 | x | x | x | x
CCCCCc1ccc2cc(C#N)ccc2n1 | x | -21 | 0 | x | x | x | x
O=C(COc1ccc(Cl)cc1)Nc1cccc(S(=O)(=O)NCc2ccco2)c1 | 21 | 26 | 6 | -19 | 42 | 16 | -5
CCOC(=O)c1cc2c(=O)n3ccccc3nc2n(CCOC)c1=NC(=O)C(C)(C)C | 43 | -10 | 4 | 3 | -27 | x | x
Cc1ccc(/C=C2\Sc3ccccc3C2=O)s1 | 13 | 0 | 1 | -22 | 30 | 34* | -1
CCOC(=O)/C(=C\C=C1/Sc2ccccc2N1CC)C(C)=O | 43 | 16 | 17 | 34 | 42 | 34* | 35*
COCC(=O)Nc1cc(C(=O)NCC(C)C)ccc1Cl | 6 | 2 | 2 | 2 | 32 | -3 | -1
CCOC(=O)c1oc2ccc(S(=O)(=O)Nc3ccc4c(c3)n(C)c(=O)n4C)cc2c1C | 25 | 4 | 8 | 17 | 47* | -6 | 3
COc1ccc(NS(=O)(=O)c2ccc(SC)cc2)cc1 | 7 | -6 | 11 | 1 | 57* | 2 | 5
O=C(/C=C/c1ccc(S(=O)(=O)NCc2ccco2)cc1)NCc1cccc(Cl)c1 | 43 | 11 | 3 | 19 | 54* | 17 | 3
C[C@H](CO)N1C[C@H](C)[C@@H](CN(C)C(=O)NC2CCCCC2)OCc2cn(nn2)CCCC1=O | x | -6 | 1 | x | x | x | x
